Source: ChEMBL document CHEMBL1165950, “Design and synthesis of new potent anticancer pyrazoles with high FLT3 kinase inhibitory selectivity” (Bioorg Med Chem, 2010)

How the values were obtained:
Format in all cases: functional
MCF7 [1] = experiment: Growth inhibition of human MCF7 cells after 48 hrs by sulforhodamine B assay; conditions: MCF7, 48 h
Outline: (§1)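 NCI 60-cell screen, five-dose mode. Cells grown in RPMI 1640 with 5% FBS and 2 mM L-glutamine and plated at 5000-40,000 cells/well according to doubling time. After 24 h preincubation, a Tz plate was TCA-fixed. Five concentrations (10-fold or 1/2 log dilutions) were applied for 48 h at 37 °C. SRB staining read at 515 nm. IC50 taken from [(Ti-Tz)/(C-Tz)]×100 = 50.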

SR [2] = experiment: Growth inhibition of human SR cells after 48 hrs by sulforhodamine B assay; outline: as §1
NCI-H226 [3] = experiment: Growth inhibition of human NCI-H226 cells after 48 hrs by sulforhodamine B assay; conditions: NCI-H226, 48 h; for CC50: read-out: LC50 (the source's name); outline: as §1
SK-MEL-28 [4] = experiment: Cytotoxicity against human SK-MEL-28 cells assessed as cell growth at 1 uM after 48 hrs by sulforhodamine B assay; conditions: SK-MEL-28, 48 h, read-out: Activity
MCF7 [5] = experiment: Cytotoxicity against human MCF7 cells assessed as cell growth at 100 nM after 48 hrs by sulforhodamine B assay; conditions: MCF7, 48 h, read-out: Activity
SR [6] = experiment: Cytotoxicity against human SR cells assessed as cell growth at 0.001 uM after 48 hrs by sulforhodamine B assay; conditions: read-out: Activity
SK-MEL-28 [7] = experiment: Growth inhibition of human SK-MEL-28 cells after 48 hrs by sulforhodamine B assay; conditions: SK-MEL-28, 48 h; for CC50: read-out: LC50 (the source's name); outline: as §1
[8] = Cytotoxicity against human […] cells assessed as cell growth at 10 uM after 48 hrs by sulforhodamine B assay; conditions: read-out: Activity
HCC 2998 [9] = experiment: Growth inhibition of human HCC2998 cells after 48 hrs by sulforhodamine B assay; conditions: HCC 2998, 48 h; for CC50: read-out: LC50 (the source's name); outline: as §1
DU-145 = experiment: Cytotoxicity against human DU145 cells assessed as cell growth at 0.01 uM after 48 hrs by sulforhodamine B assay; conditions: DU-145, 48 h, read-out: Activity
NCI-H226 [10] = experiment: Cytotoxicity against human NCI-H226 cells assessed as cell growth at 10 uM after 48 hrs by sulforhodamine B assay; conditions: NCI-H226, 48 h, read-out: Activity
SR [11] = experiment: Cytotoxicity against human SR cells assessed as cell growth at 0.01 uM after 48 hrs by sulforhodamine B assay; conditions: read-out: Activity
RXF 393 [12] = experiment: Cytotoxicity against human RXF393 cells assessed as cell growth at 100 nM after 48 hrs by sulforhodamine B assay; conditions: RXF 393, 48 h, read-out: Activity
SR [13] = experiment: Cytotoxicity against human SR cells assessed as cell growth at 100 nM after 48 hrs by sulforhodamine B assay; conditions: read-out: Activity
HCT-116 = experiment: Cytotoxicity against human HCT116 cells assessed as cell growth at 100 nM after 48 hrs by sulforhodamine B assay; conditions: HCT-116, 48 h, read-out: Activity
MCF7 [14] = experiment: Cytotoxicity against human MCF7 cells assessed as cell growth at 1 uM after 48 hrs by sulforhodamine B assay; conditions: MCF7, 48 h, read-out: Activity
SK-MEL-28 [15] = experiment: Cytotoxicity against human SK-MEL-28 cells assessed as cell growth at 0.001 uM after 48 hrs by sulforhodamine B assay; conditions: SK-MEL-28, 48 h, read-out: Activity
RXF 393 [16] = experiment: Growth inhibition of human RXF393 cells after 48 hrs by sulforhodamine B assay; conditions: RXF 393, 48 h; outline: as §1
HCC 2998 [17] = experiment: Cytotoxicity against human HCC2998 cells assessed as cell growth at 10 uM after 48 hrs by sulforhodamine B assay; conditions: HCC 2998, 48 h, read-out: Activity
SF-295 = experiment: Cytotoxicity against human SF295 cells assessed as cell growth at 100 nM after 48 hrs by sulforhodamine B assay; conditions: SF-295, 48 h, read-out: Activity
RXF 393 [18] = experiment: Cytotoxicity against human RXF393 cells assessed as cell growth at 1 uM after 48 hrs by sulforhodamine B assay; conditions: RXF 393, 48 h, read-out: Activity
NCI-H226 [19] = experiment: Cytotoxicity against human NCI-H226 cells assessed as cell growth at 0.01 uM after 48 hrs by sulforhodamine B assay; conditions: NCI-H226, 48 h, read-out: Activity
SK-MEL-28 [20] = experiment: Cytotoxicity against human SK-MEL-28 cells assessed as cell growth at 100 nM after 48 hrs by sulforhodamine B assay; conditions: SK-MEL-28, 48 h, read-out: Activity
ACHN = experiment: Cytotoxicity against human ACHN cells assessed as cell growth at 0.01 uM after 48 hrs by sulforhodamine B assay; conditions: read-out: Activity
RXF 393 [21] = experiment: Cytotoxicity against human RXF393 cells assessed as cell growth at 0.001 uM after 48 hrs by sulforhodamine B assay; conditions: RXF 393, 48 h, read-out: Activity
[22] = Cytotoxicity against human […] cells assessed as cell growth at 10 uM; conditions: read-out: Activity
Outline: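 NCI-60 screen: cells grown in RPMI 1640 with 5% FBS and 2 mM L-glutamine, plated at 5000–40,000 cells/well according to doubling time, and preincubated 24 h at 37 °C, 5% CO2. The single 10 µM dose (DMSO stock) was added, then incubated 48 h. Cells were TCA-fixed and stained with 0.4% SRB, read at 515 nm, and growth % calculated against time-zero and control plates.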

HOP-92 = experiment: Cytotoxicity against human HOP92 cells assessed as cell growth at 10 uM; conditions: read-out: Activity
Outline: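 Single-dose NCI-60 screen at 10 µM. Cells were grown in RPMI 1640 with 5% FBS and 2 mM L-glutamine, then treated for 48 h at 37 °C. Protein was measured by SRB staining with absorbance at 515 nm. Percentage growth was recorded, and inhibition percentage was calculated as 100 minus growth percentage.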

HCC 2998 [23] = experiment: Cytotoxicity against human HCC2998 cells assessed as cell growth at 1 uM after 48 hrs by sulforhodamine B assay; conditions: HCC 2998, 48 h, read-out: Activity
MDA-MB-435 = experiment: Cytotoxicity against human MDA-MB-435 cells assessed as cell growth at 0.01 uM after 48 hrs by sulforhodamine B assay; conditions: MDA-MB-435, 48 h, read-out: Activity
SR [24] = experiment: Cytotoxicity against human SR cells assessed as cell growth at 1 uM after 48 hrs by sulforhodamine B assay; conditions: read-out: Activity
CAKI-1 = experiment: Cytotoxicity against human Caki1 cells assessed as cell growth at 1 uM after 48 hrs by sulforhodamine B assay; conditions: CAKI-1, 48 h, read-out: Activity
NCI-H226 [25] = experiment: Cytotoxicity against human NCI-H226 cells assessed as cell growth at 100 nM after 48 hrs by sulforhodamine B assay; conditions: NCI-H226, 48 h, read-out: Activity
786-0 = experiment: Cytotoxicity against human 786-0 cells assessed as cell growth at 10 uM after 48 hrs by sulforhodamine B assay; conditions: 786-0, 48 h, read-out: Activity
MCF7 [26] = experiment: Cytotoxicity against human MCF7 cells assessed as cell growth at 0.001 uM after 48 hrs by sulforhodamine B assay; conditions: MCF7, 48 h, read-out: Activity
NCI-H460 = experiment: Cytotoxicity against human NCI-H460 cells assessed as cell growth at 1 uM after 48 hrs by sulforhodamine B assay; conditions: NCI-H460, 48 h, read-out: Activity

Cc1cc(O)cc(-c2nn(CC#N)cc2-c2ccnc(-c3ccc(N(C)C)cc3)c2)c1
GI50 (MCF7 [1]): 0.975 µM
LC50 (MCF7 [1]): 69.9 µM
TGI (MCF7 [1]): 13.9 µM
GI50 (SR [2]): 2.64 µM
LC50 (concentration killing 50% of cells) (SR [2]): > 100 µM
TGI (SR [2]): > 100 µM
GI50 (NCI-H226 [3]): 4.18 µM
TGI (NCI-H226 [3]): 21.8 µM
CC50 (NCI-H226 [3]): > 100 µM
growth at 1 µM (SK-MEL-28 [4]): 32%
growth at 0.1 µM (MCF7 [5]): 50%
growth at 0.001 µM (SR [6]): 93%
GI50 (SK-MEL-28 [7]): 5.22 µM
TGI (SK-MEL-28 [7]): 32.4 µM
CC50 (SK-MEL-28 [7]): > 100 µM
growth at 10 µM [8]: -28%
GI50 (HCC 2998 [9]): 3.19 µM
TGI (HCC 2998 [9]): 13.2 µM
CC50 (HCC 2998 [9]): 37.2 µM
growth at 0.01 µM (DU-145): 97%
growth at 10 µM (NCI-H226 [10]): -38%
growth at 0.01 µM (SR [11]): 93%
growth at 0.1 µM (RXF 393 [12]): 120%
growth at 0.1 µM (SR [13]): 74%
growth at 0.1 µM (HCT-116): 87%
growth at 1 µM (MCF7 [14]): 10%
growth at 0.001 µM (SK-MEL-28 [15]): 102%
GI50 (RXF 393 [16]): 2.87 µM
LC50 (concentration killing 50% of the starting cells) (RXF 393 [16]): > 100 µM
TGI (RXF 393 [16]): 61.4 µM
growth at 10 µM (HCC 2998 [17]): -98%
growth at 0.1 µM (SF-295): 78%
growth at 1 µM (RXF 393 [18]): -32%
growth at 0.01 µM (NCI-H226 [19]): 94%
growth at 0.1 µM (SK-MEL-28 [20]): 96%
growth at 0.01 µM (ACHN): 82%
growth at 0.001 µM (RXF 393 [21]): 100%
growth at 10 µM [22]: 41.6%
growth at 10 µM (HOP-92): 32.4%
growth at 1 µM (HCC 2998 [23]): 13%
growth at 0.01 µM (MDA-MB-435): 91%
growth at 1 µM (SR [24]): 17%
growth at 1 µM (CAKI-1): 9%
growth at 0.1 µM (NCI-H226 [25]): 100%
growth at 10 µM (786-0): -49%
growth at 0.001 µM (MCF7 [26]): 97%

COc1cc(C)cc(-c2c(-c3ccnc(-c4ccc(N(C)C)cc4)c3)cnn2CC#N)c1
growth at 10 µM [22]: 0.08%
growth at 10 µM (HOP-92): 29.1%
growth at 1 µM (CAKI-1): -21%
growth at 10 µM (786-0): 6%
growth at 1 µM (NCI-H460): -53%

COc1cc(C)cc(-c2nn(CC#N)cc2-c2ccc(-c3cccc(C(C)=O)c3)nc2)c1
GI50 (MCF7 [1]): 2.05 µM
LC50 (MCF7 [1]): > 100 µM
TGI (MCF7 [1]): 15.9 µM
GI50 (SR [2]): 1.62 µM
LC50 (concentration killing 50% of cells) (SR [2]): > 100 µM
TGI (SR [2]): > 100 µM
GI50 (NCI-H226 [3]): 4.29 µM
TGI (NCI-H226 [3]): 82.3 µM
CC50 (NCI-H226 [3]): > 100 µM
growth at 1 µM (SK-MEL-28 [4]): 31%
growth at 0.1 µM (MCF7 [5]): 69%
growth at 0.001 µM (SR [6]): 97%
GI50 (SK-MEL-28 [7]): 3.63 µM
TGI (SK-MEL-28 [7]): 93.6 µM
CC50 (SK-MEL-28 [7]): > 100 µM
growth at 10 µM [8]: -21%
GI50 (HCC 2998 [9]): 2.08 µM
TGI (HCC 2998 [9]): 6.77 µM
CC50 (HCC 2998 [9]): 54.4 µM
growth at 0.01 µM (DU-145): 98%
growth at 10 µM (NCI-H226 [10]): -3%
growth at 0.01 µM (SR [11]): 103%
growth at 0.1 µM (RXF 393 [12]): 73%
growth at 0.1 µM (SR [13]): 57%
growth at 0.1 µM (HCT-116): 78%
growth at 1 µM (MCF7 [14]): 7%
growth at 0.001 µM (SK-MEL-28 [15]): 92%
GI50 (RXF 393 [16]): 1.49 µM
LC50 (concentration killing 50% of the starting cells) (RXF 393 [16]): 8.62 µM
TGI (RXF 393 [16]): 3.59 µM
growth at 10 µM (HCC 2998 [17]): -62%
growth at 0.1 µM (SF-295): 75%
growth at 1 µM (RXF 393 [18]): -58%
growth at 0.01 µM (NCI-H226 [19]): 88%
growth at 0.1 µM (SK-MEL-28 [20]): 74%
growth at 0.01 µM (ACHN): 90%
growth at 0.001 µM (RXF 393 [21]): 90%
growth at 10 µM [22]: 17.7%
growth at 10 µM (HOP-92): 48.4%
growth at 1 µM (HCC 2998 [23]): -17%
growth at 0.01 µM (MDA-MB-435): 94%
growth at 1 µM (SR [24]): 22%
growth at 0.1 µM (NCI-H226 [25]): 86%
growth at 1 µM (NCI-H460): -27%
growth at 0.001 µM (MCF7 [26]): 94%
